Source: publication PMC10685179 (RSC Advances, 2023)
Values after ≈ are worked out from the molar mass of the structure shown.

Experiments:
C. albicans KA205 [1] = experiment: Agar well-diffusion, inhibition zone; assay type: cell-based, Candida albicans; settings: Candida albicans, KA205, read-out: Average diameter of inhibition zone (ZI)
Method in brief: (§1)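 Clinical MDR isolates from complicated UTI patients. Suspensions were made in Tryptic Soya and Sabouraud broths from subcultures on Tryptic Soya and Sabouraud agar plates. Agar well diffusion followed CLSI guidelines, with test compounds applied at 10 μM in DMSO. Fosfomycin and fluconazole were positive controls and DMSO the negative control. Zone diameters were read in mm, in triplicate.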

C. tropicalis KA205 [2] = experiment: Broth microdilution MIC and MFC; assay type: cell-based; settings: Candida tropicalis; for MIC: KA205, 24 h; for MFC: KA205, read-out: MFC/MIC
C. tropicalis KA205 [3] = experiment: Agar well-diffusion, inhibition zone; assay type: cell-based, Candida tropicalis; settings: Candida tropicalis, KA205, read-out: Average diameter of inhibition zone (ZI)
Method in brief: as §1

E. faecalis KA247 [4] = experiment: Agar well-diffusion, inhibition zone; assay type: cell-based, Enterococcus faecalis; settings: Enterococcus faecalis, KA247, read-out: Average diameter of inhibition zone (ZI)
Method in brief: as §1

P. mirabilis KA320 [5] = experiment: Agar well-diffusion, inhibition zone; assay type: cell-based, Proteus mirabilis; settings: Proteus mirabilis, KA320, read-out: Average diameter of inhibition zone (ZI)
Method in brief: as §1

E. coli KA780 [6] = experiment: Agar well-diffusion, inhibition zone; assay type: cell-based, Escherichia coli; settings: Escherichia coli, KA780, read-out: Average diameter of inhibition zone (ZI)
Method in brief: as §1

E. coli KA780 [7] = experiment: Broth microdilution MIC and MBC; assay type: cell-based; settings: Escherichia coli; for MIC: KA780, 24 h; for MBC: KA780, read-out: MBC/MIC
P. mirabilis KA320 [8] = experiment: Broth microdilution MIC and MBC; assay type: cell-based; settings: Proteus mirabilis; for MIC: KA320, 24 h; for MBC: KA320, read-out: MBC/MIC
S. aureus KA112 [9] = experiment: Broth microdilution MIC and MBC; assay type: cell-based; settings: Staphylococcus aureus; for MIC: KA112, 24 h; for MBC: KA112, read-out: MBC/MIC
S. aureus KA112 [10] = experiment: Agar well-diffusion, inhibition zone; assay type: cell-based, Staphylococcus aureus; settings: Staphylococcus aureus, KA112, read-out: Average diameter of inhibition zone (ZI)
Method in brief: as §1

E. faecalis KA247 [11] = experiment: Broth microdilution MIC and MBC; assay type: cell-based; settings: Enterococcus faecalis, KA247, 24 h
C. albicans KA205 [12] = experiment: Broth microdilution MIC and MFC; assay type: cell-based; settings: Candida albicans; for MIC: KA205, 24 h; for MFC: KA205, read-out: MFC/MIC
fungal isolates = experiment: Broth microdilution MIC/MFC, fungal panel; assay type: cell-based

| SMILES | zone of inhibition at 10 µM (C. albicans KA205 [1]) [mm] | MIC (C. tropicalis KA205 [2]) [µg/mL] | MFC (C. tropicalis KA205 [2]) [µg/mL] | zone of inhibition at 10 µM (C. tropicalis KA205 [3]) [mm] | zone of inhibition at 10 µM (E. faecalis KA247 [4]) [mm] | zone of inhibition at 10 µM (P. mirabilis KA320 [5]) [mm] | zone of inhibition at 10 µM (E. coli KA780 [6]) [mm] | MIC (E. coli KA780 [7]) [µg/mL] | MBC (E. coli KA780 [7]) [µg/mL] | MIC (P. mirabilis KA320 [8]) [µg/mL] | MBC (P. mirabilis KA320 [8]) [µg/mL] | MIC (S. aureus KA112 [9]) [µg/mL] | MBC (S. aureus KA112 [9]) [µg/mL] | zone of inhibition at 10 µM (S. aureus KA112 [10]) [mm] | MIC (E. faecalis KA247 [11]) [µg/mL] | MIC (C. albicans KA205 [12]) [µg/mL] | MFC (C. albicans KA205 [12]) [µg/mL] | MFC (fungal isolates) [µg/mL] |
| --- | --- | --- | --- | --- | --- | --- | --- | --- | --- | --- | --- | --- | --- | --- | --- | --- | --- | --- |
| Nc1nc2c(-c3ccc([N+](=O)[O-])cc3)nn(-c3ccccc3)c2s1 [Compound 2, 3-(4-nitrophenyl)-1-phenyl-1H-pyrazolo[4,3-d]thiazol-5-amine] | 17 ± 0.16 | 1 (≈ 2.96 µM) | 2 (≈ 5.93 µM) | 16 ± 0.63 | 17 | 16 ± 0.79 | 17 ± 0.62 | 4 (≈ 11.9 µM) | 0.5 (≈ 1.48 µM) | 8 (≈ 23.7 µM) | 1 (≈ 2.96 µM) | 8 (≈ 23.7 µM) | 0.5 (≈ 1.48 µM) | 17 ± 0.39 | 8 (≈ 23.7 µM) | 1 (≈ 2.96 µM) | 0.5 (≈ 1.48 µM) | – |
| CCOP(=O)(OCC)C(Nc1nc2c(-c3ccc([N+](=O)[O-])cc3)nn(-c3ccccc3)c2s1)c1ccc(Cl)cc1 (centres unmarked) [Compound 3, Diethyl((4-chlorophenyl)((3-(4-nitrophenyl)-1-phenyl-1H-pyrazolo[4,3-d]thiazol-5-yl)amino)methyl)phosphonate] | 17 ± 0.88 | 1 (≈ 1.67 µM) | 0.5 (≈ 0.836 µM) | 17 ± 0.48 | 18 ± 0.05 | 17 ± 0.71 | 19 ± 0.14 | 1 (≈ 1.67 µM) | 1 (≈ 1.67 µM) | 2 (≈ 3.34 µM) | 1 (≈ 1.67 µM) | 1 (≈ 1.67 µM) | 2 (≈ 3.34 µM) | 18 ± 0.31 | 2 (≈ 3.34 µM) | 1 (≈ 1.67 µM) | 1 (≈ 1.67 µM) | 0.5 to 1 (≈ 0.836 to 1.67 µM) |
| CCOP(=O)(OCC)C(Nc1nc2c(-c3ccc([N+](=O)[O-])cc3)nn(-c3ccccc3)c2s1)c1ccc(N(C)C)cc1 (centres unmarked) [Compound 4, Diethyl((4-(dimethylamino)phenyl)((3-(4-nitrophenyl)-1-phenyl-1H-pyrazolo[4,3-d]thiazol-5-yl)amino)methyl)phosphonate] | 16 ± 0.67 | 2 (≈ 3.3 µM) | 1 (≈ 1.65 µM) | 16 ± 0.54 | 16 ± 0.8 | 16 ± 0.34 | 17 ± 0.54 | 8 (≈ 13.2 µM) | 1 (≈ 1.65 µM) | 16 (≈ 26.4 µM) | 1 (≈ 1.65 µM) | 8 (≈ 13.2 µM) | 2 (≈ 3.3 µM) | 17 | 16 (≈ 26.4 µM) | 2 (≈ 3.3 µM) | 0.5 (≈ 0.824 µM) | 1 to 2 (≈ 1.65 to 3.3 µM) |
